Measured values collected from several papers.
Each line is one published result; the experiments were not run side by side.
Organism: Plasmodium falciparum
Observed: parasite growth
Technique: SYBR Green

The IC50 of `CCCCCNC[C@H](O)c1cc(Cl)cc2c1-c1ccc(Cl)cc1C2` is reported as 3.7 nM (W2; 48 h, drug-resistant strain, blood stage).
`COc1ccccc1C(=O)/C=C/c1cn(Cc2cn(-c3ccnc4cc(Cl)ccc34)nn2)c2ccccc12` gave an inhibition of over 50% (3D7; 10 µM, blood stage).
`CCCCCCCNC[C@@H](O)c1cc(Cl)cc2c1-c1ccc(Cl)cc1C2` gave an IC50 of 4.7 nM (W2; 48 h, drug-resistant strain, blood stage).
`CCCN(CCc1cccs1)[C@H]1CCc2c(O)cccc2C1` has an IC50 of 9270 nM (DD2; 48 h, drug-resistant strain, blood stage).
`CCCCCCNC[C@@H](O)c1cc(Cl)cc2c1-c1ccc(Cl)cc1C2` has an IC50 of 6.5 nM (W2; 48 h, drug-resistant strain, blood stage).
For `O=Cc1cn(Cc2cn(-c3ccnc4cc(Cl)ccc34)nn2)c2ccccc12`, the inhibition was 24.5% (3D7; 10 µM, blood stage).
For `Cn1cc2c3c1C(=O)C(N)=CC3=[N+](C)CC2`, the IC50 was 1140 nM (3D7; blood stage).
The IC50 of `CC(O)(CS(=O)(=O)c1ccc(F)cc1)C(=O)Nc1ccc(C#N)c(C(F)(F)F)c1` (centres unmarked) is reported as over 10000 nM (DD2; 48 h, drug-resistant strain, blood stage).
With `Cn1cc2c3c1C(=O)C(N)=CC3=NCC2` the IC50 was 3550 nM (DD2; blood stage).
`CCN(CC)CCCC(C)Nc1ccnc2cc(Cl)ccc12` (centres unmarked) gave an IC50 of 354 nM (MDR, TM90; 72 h, drug-resistant strain, blood stage).
With `O[C@H](CN1CCN(C(c2ccccc2)c2ccccc2)CC1)c1cc(Cl)cc2c1-c1ccc(Cl)cc1C2` the IC50 was 70.2 nM (W2; 48 h, drug-resistant strain, blood stage).
`Cc1cc(Nc2ccc(S(F)(F)(F)(F)F)cc2)n2nc(C(C)(F)F)nc2n1` gave an EC50 of 8.5 nM (DD2; blood stage).
For `O[C@@H](CNCCCC(F)(F)F)c1cc(Cl)cc2c1-c1ccc(Cl)cc1C2`, the IC50 was 3.8 nM (W2; 48 h, drug-resistant strain, blood stage).
`Cn1cc2c3c1C(=O)C(NCCc1ccc(O)cc1)=CC3=NCC2` has an IC50 of 3310 nM (3D7; blood stage).
`C[C@@H]1CC[C@H]2[C@@H](C)C(=O)O[C@@H]3O[C@@]4(C)CC[C@@H]1[C@]32OO4` gave an EC50 of 14 nM (72 h).
For `C[N+]1=C2C=C(NCCc3ccc(O)cc3)C(=O)c3[nH]cc(c32)CC1`, the IC50 was 28.3 nM (DD2; blood stage).
For `COCC(=O)N1CCC[C@H](C(=O)NCc2nc(-c3ccc(C#N)cc3)cs2)C1`, the EC50 was 18 nM (DD2; 72 h, blood stage).
`O=C1c2[nH]cc3c2C(=NCC3)c2c(-c3ccc(O)cc3)c[nH]c21` has an IC50 of 2090 nM (3D7; blood stage).
For `COCC(=O)N1CCC[C@H](C(=O)NCc2nc(-c3ccccc3)cs2)C1`, the EC50 was 69 nM (DD2; 72 h, blood stage).
`O=C1C(NCCc2c[nH]c3ccccc23)=CC2=NCCc3c[nH]c1c32` has an IC50 of 160 nM (3D7; blood stage).
`O[C@@H](CNCCN1CCN(C(c2ccccc2)c2ccccc2)CC1)c1cc(Cl)cc2c1-c1ccc(Cl)cc1C2` has an IC50 of 13 nM (W2; 48 h, drug-resistant strain, blood stage).
`C[N+]1=C2C=C(N)C(=O)c3[nH]cc(c32)CC1` has an IC50 of 681 nM (W2; blood stage).
`O[C@H](CN[C@@H](COCC1CC1)Cc1ccccc1)c1cc(Cl)cc2c1-c1ccc(Cl)cc1C2` has an IC50 of 5.4 nM (W2; 48 h, drug-resistant strain, blood stage).
